Published values collected from several papers.
Lines come from different studies, so protocols differ.
Target: Serine/threonine-protein kinase RIO1 (RIOK1, Homo sapiens, UniProt Q9BRS2)
Sequence (Q9BRS2 1-568, as in one of the studies): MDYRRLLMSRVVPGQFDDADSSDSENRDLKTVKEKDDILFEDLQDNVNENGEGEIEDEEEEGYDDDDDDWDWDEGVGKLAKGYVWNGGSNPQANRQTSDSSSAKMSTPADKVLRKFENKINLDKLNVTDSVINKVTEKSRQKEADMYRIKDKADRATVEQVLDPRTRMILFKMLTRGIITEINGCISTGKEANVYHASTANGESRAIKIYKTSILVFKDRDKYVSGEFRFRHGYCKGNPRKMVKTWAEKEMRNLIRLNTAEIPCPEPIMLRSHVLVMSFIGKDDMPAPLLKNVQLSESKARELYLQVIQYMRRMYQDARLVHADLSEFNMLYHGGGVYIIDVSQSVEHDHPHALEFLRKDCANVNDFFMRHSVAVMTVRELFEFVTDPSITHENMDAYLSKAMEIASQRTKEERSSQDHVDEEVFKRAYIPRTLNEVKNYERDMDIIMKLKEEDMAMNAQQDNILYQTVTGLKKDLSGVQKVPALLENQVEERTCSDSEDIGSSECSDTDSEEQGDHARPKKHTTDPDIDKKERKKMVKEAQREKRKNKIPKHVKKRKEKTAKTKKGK

| SMILES | observed | technique | tested at | remaining binding [%] |
| --- | --- | --- | --- | --- |
| CN(C)c1nccc(-c2cnn3ncccc23)n1 | binding | – | 1 µM | 100 |
| FC(F)(F)Oc1cccc(-c2cnc3ccc(-c4ccncc4)nn23)c1 | cell-free assay | competition with immobilised ligand | 5 µM | 17 |
| c1cnn2ncc(-c3ccnc(N4CCC45COC5)n3)c2c1 | binding | – | 1 µM | 36 |
| COc1cnc(Nc2cccc(S(N)(=O)=O)c2)nc1N1CCN(c2ccccc2)CC1 | binding | competition with immobilised ligand | 1 µM | 73 |
| O=C(c1ccc(Nc2ncc(Cl)c(-c3ccc(Cl)s3)n2)cc1)N1CCC(N2CCCC2)CC1 | binding | competition with immobilised ligand | 1 µM | 0 |
| CN(C)c1nccc(-c2cnc3ncccn23)n1 | binding | – | 1 µM | 100 |
| O=C(c1ccc(Nc2nccc(-c3cc4ccccc4s3)n2)cc1)N1CCC(N2CCCC2)CC1 | binding | competition with immobilised ligand | 1 µM | 0.1 |
| CNCc1ccccc1-c1csc([C@H](C)Nc2nc(C)nc3cc(OC)c(OC)cc23)c1 | cell-free assay | competition with immobilised ligand | 1 µM | 96 |
| CN(c1nccc(-c2cnn3ncccc23)n1)C1CC1 | binding | – | 1 µM | 100 |
| Cc1cnc(Nc2ccc(C(=O)N3CCC(N4CCCC4)CC3)cc2)nc1-c1cc2ccccc2s1 | binding | competition with immobilised ligand | 1 µM | 0 |
| O=C(NCc1ncc(C(F)(F)F)cc1Cl)c1ccc2c(c1)C1(CCS(=O)(=O)CC1)[C@@H](C1CC1)N2S(=O)(=O)c1ccc(F)cc1 | cell-free assay | competition with immobilised ligand | 1 µM | 78 |
| Cc1cnn2ncc(-c3ccnc(N(C)C)n3)c2c1 | binding | – | 1 µM | 98 |
| Cc1nc(Cc2cccc(C(F)(F)F)c2)sc1-c1ccc(C(N)=O)nc1 | cell-free assay | competition with immobilised ligand | 1 µM | 94 |
| CCN1CCN(Cc2ccc(C(=O)Nc3ccc(C)c(Oc4ccc5c(c4)CC(=O)N5)c3)cc2C(F)(F)F)CC1 | binding | competition with immobilised ligand | 1 µM | 90 |
| CCC(=N\O)/C(C)=C/c1ccc(F)cc1 | cell-free assay | competition with immobilised ligand | 1 µM | 80 |
| CC1CCCN1c1nccc(-c2cnn3ncccc23)n1 (stereo not shown) | binding | – | 1 µM | 100 |
| Cn1nc(C(=O)NCc2ccc(C(=O)O)cc2)cc1-c1ccc2[nH]ccc2c1 | cell-free assay | competition with immobilised ligand | 0.1 µM | 76 |
| O=C(NCC1CCOCC1)c1n[nH]cc1NC(=O)c1c(F)cccc1F | binding | competition with immobilised ligand | 1 µM | 88 |
| CCCOc1ccc([C@@H]2[C@@H](C(=O)O)[C@H](c3ccc4c(c3)OCO4)CN2CC(=O)Nc2c(CC)cccc2CC)cc1 | cell-free assay | competition with immobilised ligand | 1 µM | 100 |
| C=CC(=O)N1CCC(C(=O)NCC(=O)N2CCN(c3nc(-c4cnc(N)nc4C(F)F)nc(N4CCOCC4)n3)CC2)CC1 | binding | competition with immobilised ligand | 1 µM | 98 |
| COc1ccc2c(c1)O[C@@H](c1ccc(OC)c(OC)c1)C[C@H]2NC(=O)C1(c2ccc3c(c2)OC(F)(F)O3)CC1 | cell-free assay | competition with immobilised ligand | 1 µM | 100 |
| C[C@@H]1CCN(c2nccc(-c3cnn4ncccc34)n2)C1 | binding | – | 1 µM | 75 |
